From ChEMBL document CHEMBL1141647, “Novel ofloxacin derivatives: synthesis, antimycobacterial and toxicological evaluation” (Bioorg Med Chem Lett, 2008)
Converted amounts (≈) assume the structure as drawn.

Legend:
[1] = test system: Mycobacterium tuberculosis; test: Antimycobacterial activity against Mycobacterium tuberculosis H37Rv by agar dilution method; format: functional
Summary of the method: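 MIC99 was taken as the lowest concentration giving complete inhibition of bacterial growth.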

[2] = test system: Mycolicibacterium smegmatis; test: Antimycobacterial activity against Mycobacterium smegmatis ATCC 14468 by agar dilution method; format: functional
Summary of the method: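 MC² (M. smegmatis) growth inhibition; MIC99 taken as the lowest concentration giving complete inhibition of bacterial growth, in µM.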

[3] = test system: Vero; test: Cytotoxicity against african green monkey Vero cells after 72 hrs by MTT assay; format: cell-based; details: Chlorocebus sabaeus
Summary of the method: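 Vero cells exposed for 72 h; tested up to 62.5 µg/mL. Viability was read as cellular conversion of MTT to formazan, and IC50 was reported in µM.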

[4] = test system: Mus musculus; test: Phototoxic effect in UV light irradiated mouse assessed as number of mouse bearing erythema at 140 mg/kg, after 96 hrs relative to control; format: ADME, organism-based; design: dose 140 mg/kg; details: in vivo
Summary of the method: (§1)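 Mice received 140 mg/kg and were UV-irradiated immediately after dosing, irradiation ending at 4 h. Both ears were scored for erythema at 0, 4, 24, 48, 72 and 96 h, counted as the number of mice with erythema. Vehicle control was 0.5% aqueous sodium carboxymethylcellulose at 10 mL/kg.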

[5] = test system: Mus musculus; test: Phototoxic effect in mouse assessed as ear thickness at 140 mg/kg administered before UV light exposure relative to control; format: ADME, organism-based; design: dose 140 mg/kg; details: in vivo
Summary of the method: (§2)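 Mice dosed at 140 mg/kg and exposed to UV immediately after dosing. Irradiation ended at 4 h. Ear thickness (mm) was measured at 0 (pre-dose), 4, 24, 48, 72 and 96 h, left and right ears averaged, mean ± SEM. Comparison was against vehicle controls (0.5% aqueous sodium carboxymethylcellulose, 10 mL/kg) and against the 0 h reading.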

[6] = test system: Mus musculus; test: Phototoxic effect in UV light irradiated mouse assessed as ear thickness at 140 mg/kg, after 48 hrs relative to control; format: ADME, organism-based; design: dose 140 mg/kg; details: in vivo; summary of the method: as §2
[7] = biological target: DNA gyrase subunit A (Mycolicibacterium smegmatis, UniProt Q59556); test: Inhibition of Mycobacterium smegmatis DNA gyrase
Summary of the method: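 Inhibition of DNA supercoiling by M. smegmatis (MC²) gyrase, run under standard assay conditions. Varying compound amounts were tested against a fixed amount of enzyme, and IC50 was derived from that series. Relaxed circular DNA served as marker, 5% DMSO as solvent control, and moxifloxacin at 5 µg/mL as positive control.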

[8] = test system: Mus musculus; test: Phototoxic effect in UV light irradiated mouse assessed as ear thickness at 140 mg/kg, after 4 hrs relative to control; format: ADME, organism-based; design: dose 140 mg/kg; details: in vivo; summary of the method: as §2
[9] = test system: Mus musculus; test: Phototoxic effect in UV light irradiated mouse assessed as number of mouse bearing erythema at 140 mg/kg, after 4 hrs relative to control; format: ADME, organism-based; design: dose 140 mg/kg; details: in vivo; summary of the method: as §1
[10] = test system: Mus musculus; test: Phototoxic effect in UV light irradiated mouse assessed as number of mouse bearing erythema at 140 mg/kg, after 24 hrs relative to control; format: ADME, organism-based; design: dose 140 mg/kg; details: in vivo; summary of the method: as §1
[11] = test system: Mus musculus; test: Phototoxic effect in UV light irradiated mouse assessed as ear thickness at 140 mg/kg, after 24 hrs relative to control; format: ADME, organism-based; design: dose 140 mg/kg; details: in vivo; summary of the method: as §2
[12] = test system: Mus musculus; test: Phototoxic effect in UV light irradiated mouse assessed as ear thickness at 140 mg/kg, after 96 hrs relative to control; format: ADME, organism-based; design: dose 140 mg/kg; details: in vivo; summary of the method: as §2
[13] = test system: Mus musculus; test: Phototoxic effect in mouse assessed as number of mouse bearing erythema at 140 mg/kg administered before UV light exposure relative to control; format: ADME, organism-based; design: dose 140 mg/kg; details: in vivo; summary of the method: as §1
[14] = test system: Mus musculus; test: Phototoxic effect in UV light irradiated mouse assessed as ear thickness at 140 mg/kg, after 72 hrs relative to control; format: ADME, organism-based; design: dose 140 mg/kg; details: in vivo; summary of the method: as §2
[15] = test system: Mus musculus; test: Phototoxic effect in UV light irradiated mouse assessed as number of mouse bearing erythema at 140 mg/kg, after 48 hrs relative to control; format: ADME, organism-based; design: dose 140 mg/kg; details: in vivo; summary of the method: as §1
[16] = test system: Mus musculus; test: Phototoxic effect in UV light irradiated mouse assessed as number of mouse bearing erythema at 140 mg/kg, after 72 hrs relative to control; format: ADME, organism-based; design: dose 140 mg/kg; details: in vivo; summary of the method: as §1
[17] = test system: Mycobacterium tuberculosis; test: Antimycobacterial activity against Mycobacterium tuberculosis ATCC 35801 infected CD1 mouse lungs assessed as viable organisms at 50 mg/kg, ip after 35 days relative to control; format: functional; details: route intraperitoneal
Summary of the method: (§3)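 CD-1 mice infected intravenously with M. tuberculosis ATCC 35801; intraperitoneal treatment started 10 days after inoculation and continued for 10 days. At 35 days postinfection, spleens and right lungs were removed aseptically and viable organisms counted (log CFU). Counts were compared with vehicle-treated controls.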

[18] = test system: Mycobacterium tuberculosis; test: Antimycobacterial activity against Mycobacterium tuberculosis ATCC 35801 infected CD1 mouse spleen assessed as viable organisms at 50 mg/kg, ip after 35 days relative to control; format: functional; details: route intraperitoneal; summary of the method: as §3

Sequence of DNA gyrase subunit A (Q59556 whole entry): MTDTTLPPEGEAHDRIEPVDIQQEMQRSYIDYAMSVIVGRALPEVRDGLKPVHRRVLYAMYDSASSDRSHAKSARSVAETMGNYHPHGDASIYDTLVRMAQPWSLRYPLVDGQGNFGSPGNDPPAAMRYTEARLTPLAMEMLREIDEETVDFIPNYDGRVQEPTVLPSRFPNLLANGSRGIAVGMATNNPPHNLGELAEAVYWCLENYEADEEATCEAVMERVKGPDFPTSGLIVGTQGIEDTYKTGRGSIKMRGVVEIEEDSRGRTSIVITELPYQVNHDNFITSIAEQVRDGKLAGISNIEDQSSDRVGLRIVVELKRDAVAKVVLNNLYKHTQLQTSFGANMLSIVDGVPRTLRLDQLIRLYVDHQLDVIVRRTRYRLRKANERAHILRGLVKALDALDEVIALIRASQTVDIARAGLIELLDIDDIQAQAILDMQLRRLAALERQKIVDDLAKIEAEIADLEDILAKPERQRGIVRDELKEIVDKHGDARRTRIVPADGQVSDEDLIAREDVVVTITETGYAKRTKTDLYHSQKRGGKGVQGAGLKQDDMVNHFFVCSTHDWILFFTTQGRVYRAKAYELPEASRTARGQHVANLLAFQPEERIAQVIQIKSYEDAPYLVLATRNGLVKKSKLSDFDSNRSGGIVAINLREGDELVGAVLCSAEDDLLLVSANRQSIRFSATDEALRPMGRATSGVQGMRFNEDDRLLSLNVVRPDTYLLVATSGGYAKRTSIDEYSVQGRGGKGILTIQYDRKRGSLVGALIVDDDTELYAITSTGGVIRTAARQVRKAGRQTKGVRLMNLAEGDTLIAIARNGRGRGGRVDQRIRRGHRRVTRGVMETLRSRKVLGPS

CC1COc2c(N3CCn4cc(C(=O)O)nc4C3)c(F)c(N)c3c(=O)c(C(=O)O)cn1c23 (centres undefined)
MIC99 [1]: 0.88 µM (≈ 0.39 µg/mL) | MIC99 [2]: 5.28 µM (≈ 2.34 µg/mL) | IC50 [3]: > 141 µM

CC1COc2c(N3CCC(O)(c4ccc(Cl)cc4)CC3)c(F)c([N+](=O)[O-])c3c(=O)c(C(=O)O)cn1c23 (centres undefined)
MIC99 [1]: 1.51 µM (≈ 0.782 µg/mL) | MIC99 [2]: 6.04 µM (≈ 3.13 µg/mL) | IC50 [3]: 60.4 µM

CC1COc2c(N3CCn4cc(C(=O)O)nc4C3)c(F)cc3c(=O)c(C(=O)O)cn1c23 (centres undefined)
MIC99 [1]: 0.91 µM (≈ 0.39 µg/mL) | MIC99 [2]: 29.2 µM (≈ 12.5 µg/mL) | IC50 [3]: > 146 µM

CC1COc2c(N3CCC4(CC3)OCCO4)c(F)cc3c(=O)c(C(=O)O)cn1c23 (centres undefined)
MIC99 [1]: 0.47 µM (≈ 0.19 µg/mL) | MIC99 [2]: 3.86 µM (≈ 1.56 µg/mL) | Activity [4]: Non-toxic | Activity [5]: 0.34 mm | Activity [6]: 0.31 mm | IC50 [7]: 124 µM | IC50 [3]: 155 µM | Activity [8]: 0.37 mm | Activity [9]: Toxic | Activity [10]: Toxic | Activity [11]: 0.32 mm | Activity [12]: 0.35 mm | Activity [13]: Non-toxic | Activity [14]: 0.32 mm

CC1COc2c(N3CCN(C(c4ccccc4)c4ccc(Cl)cc4)CC3)c(F)c([N+](=O)[O-])c3c(=O)c(C(=O)O)cn1c23 (centres undefined)
Activity [15]: Non-toxic | MIC99 [1]: 2.63 µM (≈ 1.56 µg/mL) | MIC99 [2]: 0.66 µM (≈ 0.391 µg/mL) | Activity [4]: Non-toxic | Activity [5]: 0.28 mm | Activity [6]: 0.29 mm | IC50 [7]: 16.9 µM | IC50 [3]: 105 µM | Activity [16]: Non-toxic | Activity [8]: 0.28 mm | Activity [9]: Non-toxic | Activity [10]: Non-toxic | Activity [11]: 0.28 mm | Activity [12]: 0.31 mm | Activity [13]: Non-toxic | Activity [14]: 0.29 mm

CCn1cc(C(=O)O)c(=O)c2cc(F)c(N3CCNC(C)C3)c(F)c21 (centres undefined) [LOMEFLOXACIN]
Activity [15]: Toxic | Activity [4]: Toxic | Activity [5]: 0.31 mm | Activity [6]: 0.53 mm | Activity [16]: Toxic | Activity [8]: 0.4 mm | Activity [9]: Toxic | Activity [10]: Toxic | Activity [11]: 0.48 mm | Activity [12]: 0.6 mm | Activity [13]: Non-toxic | Activity [14]: 0.64 mm

CC1COc2c(N3CCC(O)(c4ccc(Cl)cc4)CC3)c(F)cc3c(=O)c(C(=O)O)cn1c23 (centres undefined)
MIC99 [1]: 6.62 µM (≈ 3.13 µg/mL) | MIC99 [2]: 26.4 µM (≈ 12.5 µg/mL)

CC1COc2c(N3CCSCC3)c(F)cc3c(=O)c(C(=O)O)cn1c23 (centres undefined)
MIC99 [1]: 2.14 µM (≈ 0.78 µg/mL) | MIC99 [2]: 4.28 µM (≈ 1.56 µg/mL) | IC50 [7]: 110 µM | IC50 [3]: > 172 µM

CC1COc2c(N3CCN(C)C(c4ccccc4)C3)c(F)c([N+](=O)[O-])c3c(=O)c(C(=O)O)cn1c23 (centres undefined)
MIC99 [1]: 3.23 µM (≈ 1.56 µg/mL) | MIC99 [2]: 6.49 µM (≈ 3.13 µg/mL) | IC50 [3]: 130 µM

Cc1onc(-c2c(F)cccc2F)c1C(=O)N1CCN(c2c(F)c([N+](=O)[O-])c3c(=O)c(C(=O)O)cn4c3c2OCC4C)CC1 (centres undefined)
MIC99 [1]: 5.1 µM (≈ 3.13 µg/mL) | MIC99 [2]: 1.27 µM (≈ 0.779 µg/mL) | IC50 [3]: 102 µM

CC1COc2c(N3CCN(C(=O)c4ccco4)CC3)c(F)c([N+](=O)[O-])c3c(=O)c(C(=O)O)cn1c23 (centres undefined)
MIC99 [1]: 0.8 µM (≈ 0.389 µg/mL) | MIC99 [2]: 3.21 µM (≈ 1.56 µg/mL) | IC50 [3]: 64.2 µM

CC1COc2c(N3CCN(C)CC3)c(F)cc3c(=O)c(C(=O)O)cn1c23 (centres undefined) [OFLOXACIN]
MIC99 [1]: 2.16 µM (≈ 0.781 µg/mL) | MIC99 [2]: 2.16 µM (≈ 0.781 µg/mL) | IC50 [3]: > 155 µM | Log10 cfu [17]: 6.61 | Log10 cfu [18]: 7.61

CC1COc2c(N3CCC4(CC3)OCCO4)c(F)c([N+](=O)[O-])c3c(=O)c(C(=O)O)cn1c23 (centres undefined)
MIC99 [1]: 0.21 µM (≈ 0.0944 µg/mL) | MIC99 [2]: 3.47 µM (≈ 1.56 µg/mL) | IC50 [3]: 139 µM

CC1COc2c(N3CCN(C(c4ccccc4)c4ccc(Cl)cc4)CC3)c(F)cc3c(=O)c(C(=O)O)cn1c23 (centres undefined)
MIC99 [1]: 5.71 µM (≈ 3.13 µg/mL) | MIC99 [2]: 45.6 µM (≈ 25 µg/mL)

CC1COc2c(N3CCN(C(=O)c4ccco4)CC3)c(F)cc3c(=O)c(C(=O)O)cn1c23 (centres undefined)
Activity [15]: Non-toxic | MIC99 [1]: 7.09 µM (≈ 3.13 µg/mL) | MIC99 [2]: 3.53 µM (≈ 1.56 µg/mL) | Activity [4]: Non-toxic | Activity [5]: 0.29 mm | Activity [6]: 0.29 mm | IC50 [7]: > 113 µM | Activity [16]: Non-toxic | Activity [8]: 0.3 mm | Activity [10]: Non-toxic | Activity [11]: 0.29 mm | Activity [12]: 0.3 mm | Activity [13]: Non-toxic | Activity [14]: 0.29 mm

CC1COc2c(N3CCN(C(=O)C4COc5ccccc5O4)CC3)c(F)cc3c(=O)c(C(=O)O)cn1c23 (centres undefined)
MIC99 [1]: 12.3 µM (≈ 6.25 µg/mL) | MIC99 [2]: 49.1 µM (≈ 25 µg/mL)

CC1COc2c(N3CCN(Cc4ccc5c(c4)OCO5)CC3)c(F)cc3c(=O)c(C(=O)O)cn1c23 (centres undefined)
MIC99 [1]: 6.5 µM (≈ 3.13 µg/mL) | MIC99 [2]: 26 µM (≈ 12.5 µg/mL)
